# Measured values of several laboratories.
# Compare with care: the assays were run in different laboratories.
# Target: Ephrin type-A receptor 3 (EPHA3, Homo sapiens, UniProt P29320)
# Residues used in one study (P29320 1-983): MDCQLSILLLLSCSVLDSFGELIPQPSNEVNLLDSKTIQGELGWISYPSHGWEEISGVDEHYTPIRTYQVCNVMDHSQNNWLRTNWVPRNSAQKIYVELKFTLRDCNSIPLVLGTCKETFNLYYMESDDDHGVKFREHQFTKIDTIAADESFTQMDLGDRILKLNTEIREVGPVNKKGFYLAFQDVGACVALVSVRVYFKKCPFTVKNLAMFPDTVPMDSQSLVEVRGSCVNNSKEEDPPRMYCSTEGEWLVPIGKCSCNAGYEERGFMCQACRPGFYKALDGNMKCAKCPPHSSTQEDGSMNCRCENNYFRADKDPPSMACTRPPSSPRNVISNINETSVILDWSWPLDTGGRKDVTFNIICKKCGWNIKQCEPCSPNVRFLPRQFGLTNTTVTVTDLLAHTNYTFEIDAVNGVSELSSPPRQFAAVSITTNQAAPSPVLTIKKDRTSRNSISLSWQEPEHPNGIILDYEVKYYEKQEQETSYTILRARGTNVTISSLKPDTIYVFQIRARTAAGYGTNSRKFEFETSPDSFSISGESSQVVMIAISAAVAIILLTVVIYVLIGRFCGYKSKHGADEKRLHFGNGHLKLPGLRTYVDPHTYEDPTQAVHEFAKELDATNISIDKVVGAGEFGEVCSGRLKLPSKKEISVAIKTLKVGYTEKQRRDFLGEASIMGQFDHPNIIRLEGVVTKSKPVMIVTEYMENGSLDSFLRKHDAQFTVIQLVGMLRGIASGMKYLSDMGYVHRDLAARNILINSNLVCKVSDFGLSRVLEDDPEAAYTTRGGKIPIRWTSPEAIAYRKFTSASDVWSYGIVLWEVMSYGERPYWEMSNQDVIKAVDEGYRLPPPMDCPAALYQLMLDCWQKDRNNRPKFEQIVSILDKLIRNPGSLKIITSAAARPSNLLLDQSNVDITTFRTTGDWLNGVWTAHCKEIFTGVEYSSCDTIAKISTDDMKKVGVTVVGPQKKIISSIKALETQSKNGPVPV
Compound,read-out,action,method,concentration,quantity,result
CNC(=O)c1cc(Oc2ccc(NC(=O)Nc3ccc(Cl)c(C(F)(F)F)c3)cc2)ccn1,enzyme activity,inhibitor,,10 µM,inhibition,95%
CCCOc1ccc(OC)c(F)c1C(=O)c1ccc(C(=O)N[C@@H]2CNC[C@H]2NC(=O)c2ccc3[nH]ncc3c2)cc1,enzyme activity,inhibitor,,10 µM,remaining activity,61%
CSc1nc(C)c(-c2ccnc(Nc3ccc(N4CCOCC4)cc3)c2)[nH]1,cell-free assay,inhibitor,,10 µM,inhibition,-6.3%
O=C1NC(=O)c2cc(Nc3ccc(F)cc3)c(Nc3ccc(F)cc3)cc21,cell-free assay,,,0.5 µM,remaining signal,96.6%
Cc1nc(N2CC[C@@H](O)C2)ncc1-c1cc(C(F)(F)F)cc2[nH]ncc12,cell-free assay,,competition with immobilised ligand,1 µM,remaining binding,94%
CCCS(=O)(=O)Nc1ccc(F)c(C(=O)c2c[nH]c3ncc(-c4ccc(Cl)cc4)cc23)c1F,enzyme activity,inhibitor,,1 µM,inhibition,< 10%
O=C1Nc2ccc(Cl)cc2C1=Cc1cc(Cl)c(O)c(Cl)c1,cell-free assay,,,0.5 µM,remaining signal,82.5%
CN(C)C1CCN(CC#Cc2nn(C3CCCC3)c3nc(NCc4ccccc4)ncc23)C1 (stereo not shown),enzyme activity,inhibitor,FRET,10 µM,inhibition,-3%
CCN(CC)c1ccc(C2=NNC(=O)CC2C)cc1[N+](=O)[O-] (stereo not shown),enzyme activity,inhibitor,,10 µM,remaining activity,100%
COc1cc2ncnc(Nc3ccc(F)c(Cl)c3)c2cc1OCCCN1CCOCC1,cell-free assay,,,0.5 µM,remaining signal,94.4%
O=C(NC[C@@H]1[C@H]2CN(C(=O)OCc3cc(C(F)(F)F)cc(C(F)(F)F)c3)C[C@@H]12)c1ccc2[nH]nnc2c1,cell-free assay,,competition with immobilised ligand,1 µM,remaining binding,100%
Cc1ccc(Nc2nccc(N(C)c3ccc4c(C)n(C)nc4c3)n2)cc1S(N)(=O)=O,enzyme activity,inhibitor,,10 µM,inhibition,30%
CCc1ccccc1C(=O)Nc1n[nH]c2c(C)c(F)c(C3C(C#N)=C(C)N(C)C(C)=C3C#N)cc12,cell-free assay,,competition with immobilised ligand,1 µM,remaining binding,100%
CNC(=O)c1cc2c(Oc3ccc(NC(=O)C4(C(=O)Nc5ccc(F)cc5)CC4)cc3)ccnc2cc1OC,enzyme activity,inhibitor,radiometric,1 µM,inhibition,95%
CCOCCn1cc(C(=O)Nc2ccc(-n3nc(-c4cccnc4)cc3C(F)(F)F)cn2)ccc1=O,cell-free assay,,competition with immobilised ligand,1 µM,remaining binding,99%
CC(C)(O)[C@H]1CC[C@H](Nc2ccc3ncc(-c4cccc(C(F)(F)F)c4)n3n2)CC1,enzyme activity,inhibitor,,1 µM,remaining activity,107%
CCCCN(CCCC)C(=O)CN1C[C@@H](c2cc(OC)c3c(c2)OCO3)[C@H](C(=O)O)[C@H]1CC(C)(C)CCC,cell-free assay,,competition with immobilised ligand,1 µM,remaining binding,95.3%
Nc1nc(Nc2ccc(S(N)(=O)=O)cc2)nn1C(=O)c1c(F)cccc1F,cell-free assay,,,0.5 µM,remaining signal,107%
CCOC(=O)c1cc2cc(-c3cc(C(=O)NCc4ccc(C(=O)O)cc4)nn3C)ccc2[nH]1,cell-free assay,,competition with immobilised ligand,0.1 µM,remaining binding,100%
Cc1ccc(C(=O)NCc2ccsc2)cc1C#Cc1cn(C(C)C)c2ncnc(N)c12,enzyme activity,inhibitor,,1 µM,activity vs control,45%
Cc1noc([C@H]2C[C@@H](c3ccc(C(F)(F)F)cc3)CN(C(=O)N3CCS(=O)(=O)C3)C2)n1,cell-free assay,,competition with immobilised ligand,1 µM,remaining binding,100%
CC(C)(C)c1nc(-c2cccc(NS(=O)(=O)c3c(F)cccc3F)c2F)c(-c2ccnc(N)n2)s1,enzyme activity,inhibitor,radiometric,1 µM,remaining activity,91%
